This is an account of results in ChEMBL document CHEMBL3124852, “Synthesis and evaluation of (-)-Massoialactone and analogues as potential anticancer and anti-inflammatory agents” (Eur J Med Chem, 2014).

Structures are written as SMILES. Values after ≈ are worked out from the molar mass of the structure shown.

The subject of one data set is K562. The data set is described as follows: Cytotoxicity against human K562 cells after 72 hrs by MTT assay. Format: functional, cell-based. The settings on record: K562, 72 h. In short, it runs like this: (§1)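 Tumour cells plated at 10⁵ cells/mL (adherent) or 3 × 10⁵ cells/mL (leukaemias) in medium with fetal bovine serum, 2 mM glutamine, penicillin/streptomycin, 37 °C, 5% CO₂. Compounds ([…], 0.1% DMSO) added for 72 h; MTT (5 mg/mL stock) added at 69 h, formazan dissolved in DMSO after 3 h, read at 595 nm. IC50 with 95% CI from nonlinear regression, two experiments.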

A further data set relates to HL-60. The data set can be described thus: Cytotoxicity against human HL60 cells after 72 hrs by MTT assay. In kind it is functional, cell-based. Conditions: HL-60, 72 h; call rule not given here. In short, it runs like this:
as §1
(Tetrazolium assays rely on reduction of a dye to a coloured formazan, in cell work by metabolically active cells.)

Data set [1] can be described thus: Cytotoxicity against LPS-stimulated Balb/c mouse peritoneal macrophages assessed as cell viability at 12.5 ug/ml after 24 hrs by MTT assay relative to control. Format: cell-based, Peritoneal macrophage cell. Conditions: read-out: Activity. In short, it runs like this:
(§2)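 Adherent thioglycollate-elicited Balb/c peritoneal macrophages exposed 24 h to compound (3.1–25.0 µg/mL) and/or LPS (1 µg/mL), then MTT (5 mg/mL stock) added for 4 h; formazan dissolved in DMSO, absorbance 550 nm. Cell death % = (1 − A_test/A_control) × 100. Quadruplicate wells, three independent experiments; mean ± SD.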

Data set [2] can be described thus: Cytotoxicity against LPS-stimulated Balb/c mouse peritoneal macrophages assessed as cell viability at 25 ug/ml after 24 hrs by MTT assay relative to control. In kind it is cell-based, Peritoneal macrophage cell. The settings on record: read-out: Activity. In short, it runs like this:
as §2

Data set [3] is described as follows: Cytotoxicity against LPS-stimulated Balb/c mouse peritoneal macrophages assessed as cell viability at 3.1 ug/ml after 24 hrs by MTT assay relative to control. Format: cell-based, Peritoneal macrophage cell. Conditions: read-out: Activity. In short, it runs like this:
as §2

The subject of another data set is NCI-H292. The data set is described as follows: Cytotoxicity against human NCI-H292 cells after 72 hrs by MTT assay. In kind it is functional, cell-based. The settings on record: NCI-H292, 72 h. Summed up: as §1
The subject of the next data set is MCF7. The data set is described as follows: Cytotoxicity against human MCF7 cells after 72 hrs by MTT assay. The settings on record: MCF7, 72 h. In kind it is functional, cell-based.
Data set [4] can be described thus: Cytotoxicity against LPS-stimulated Balb/c mouse peritoneal macrophages assessed as cell viability at 6.2 ug/ml after 24 hrs by MTT assay relative to control. In kind it is cell-based, Peritoneal macrophage cell. The settings on record: read-out: Activity. In short, it runs like this:
as §2

The nature of data set [5]: Cytotoxicity against LPS-stimulated Balb/c mouse peritoneal macrophages assessed as cell viability after 24 hrs by MTT assay. In kind it is cell-based. Conditions: peritoneal macrophage cell. Summed up: as §2
For another data set, the system named is HT-29. The data set is described as follows: Cytotoxicity against human HT-29 cells after 72 hrs by MTT assay. Format: functional, cell-based. Conditions: HT-29, 72 h. Summed up: as §1
Data set [6] in a line: Antiinflammatory activity in Balb/c mouse peritoneal macrophages assessed as reduction in LPS-induced nitric oxide production at 3.1 ug/ml after 24 hrs by Griess method relative to control. In kind it is functional, Peritoneal macrophage cell. Summed up:
(§3)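 Thioglycollate-elicited (2.5 mL 3%, i.p., 72 h) peritoneal cells from Balb/c mice, viability checked by trypan blue, cultured at 5 × 10⁶ cells/mL in RPMI-1640 + 10% FBS; non-adherent cells removed after 2 h at 37 °C, 5% CO₂. Adherent macrophages treated with compound plus LPS (1 µg/mL) 24 h; supernatant collected. Mean ± SD of three independent experiments; ANOVA with Newman-Keuls versus medium-only cells.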
Background: Griess reagent forms a coloured azo dye with nitrite.

Data set [7] is described as follows: Antiinflammatory activity in Balb/c mouse peritoneal macrophages assessed as reduction in LPS-induced TNF-alpha production at 3.1 ug/ml after 24 hrs by ELISA relative to control. In kind it is functional, Peritoneal macrophage cell. In short, it runs like this: as §3
(In general: An ELISA detects its analyte on a solid surface through an enzyme-linked reagent.)

Regarding `O=C1C=CCC(c2ccccc2)O1` (configuration not stated), the IC50 was determined as 8.9 µg/mL (≈ 51.1 µM) in the data set with K562; 13.2 µg/mL (≈ 75.8 µM) with HL-60; 9.1 µg/mL (≈ 52.2 µM) in the data set on NCI-H292; 22.9 µg/mL (≈ 131 µM) in the data set with MCF7; 10.9 µg/mL (≈ 62.6 µM) in the data set on HT-29. Moreover, the viability at 24 h, 12.5 ug/ml in data set [1] is 1%. The viability at 24 h, 25 ug/ml in data set [2] was found to be 7.4%. For the same compound, in data set [3], the viability at 24 h, 3.1 ug/ml worked out at 34.5%. In data set [4], the viability at 24 h, 6.2 ug/ml was found to be 30.9%. Further, the Activity result in data set [5] is given as “Dose-dependent effect”.
On to `O=C1C=CCC(COc2ccccc2)O1` (configuration not stated), for which the Activity in data set [6] was 5.2 µM; in data set [7], 112.4 pg/mL; in [5], “Dose-dependent effect”. In addition, the IC50 in the data set on K562 is 2.9 µg/mL (≈ 14.2 µM); in the data set with HL-60, 5.4 µg/mL (≈ 26.4 µM); in the data set with NCI-H292, 0.8 µg/mL (≈ 3.92 µM); in the data set with MCF7 it was 22.5 µg/mL (≈ 110 µM); in the data set on HT-29 it was 4.4 µg/mL (≈ 21.5 µM). Further, the viability at 24 h, 12.5 ug/ml in [1] stood at 0%. The viability at 24 h, 25 ug/ml in [2] stood at 0%. Also, in data set [3], the viability at 24 h, 3.1 ug/ml turned out to be 93%. Besides, in [4], the viability at 24 h, 6.2 ug/ml stood at 47.3%.
As to `C=CCCC1CC=CC(=O)O1` (configuration not stated), in data set [1], the viability at 24 h, 12.5 ug/ml is 19.7%. For the same compound, the viability at 24 h, 25 ug/ml in data set [2] stood at 2.5%. In addition, the viability at 24 h, 3.1 ug/ml in data set [3] was 57%. In addition, the IC50 in the data set on NCI-H292, in the data set on MCF7 and in the data set with HT-29 was more than 100 µg/mL each time. The viability at 24 h, 6.2 ug/ml in data set [4] was found to be 45.4%. For the same compound, the Activity result in data set [5] was “Dose-dependent effect”.
Take `C=CCOCC1CC=CC(=O)O1` (configuration not stated): the figures for the Activity in [6], in data set [7] and in data set [5] were 2.7 µM, 210 pg/mL and “Dose-dependent effect”, respectively. The 50% inhibitory concentration (IC50) in the data set on K562 was 50 µg/mL (≈ 297 µM); in the data set with HL-60 it was 25.5 µg/mL (≈ 152 µM); in the data set with NCI-H292, 16.6 µg/mL (≈ 98.7 µM); with MCF7, 44.6 µg/mL (≈ 265 µM); with HT-29, 18.4 µg/mL (≈ 109 µM). Besides, the viability at 24 h, 12.5 ug/ml in [1] stood at 51.1%. Besides, the viability at 24 h, 25 ug/ml in data set [2] amounted to 7.7%. The viability at 24 h, 3.1 ug/ml in [3] came out at 100%. In addition, the viability at 24 h, 6.2 ug/ml in data set [4] is 77.2%.
For the compound `CCCCC[C@@H]1CC=CC(=O)O1`, the IC50 in the data set on K562 is 20.2 µg/mL (≈ 120 µM); in the data set with HL-60, 16 µg/mL (≈ 95.1 µM); with NCI-H292, 11.3 µg/mL (≈ 67.2 µM); with MCF7, 60 µg/mL (≈ 357 µM); with HT-29 it was 22.6 µg/mL (≈ 134 µM).
In the case of `CCC1CC=CC(=O)O1` (configuration not stated), the 50% inhibitory concentration (IC50) in the data set on NCI-H292, in the data set with MCF7 and in the data set on HT-29 was more than 100 µg/mL throughout.
Take `COc1cccc2c1C(=O)c1c(O)c3c(c(O)c1C2=O)C[C@@](O)(C(=O)CO)C[C@@H]3O[C@H]1C[C@H](N)[C@H](O)[C@H](C)O1` [DOXORUBICIN]: the IC50 in the data set with K562 turned out to be 0.26 µg/mL (≈ 0.478 µM); in the data set on NCI-H292, 0.02 µg/mL (≈ 0.0368 µM).

One may read the IC50 as the concentration needed to halve the response being measured. Low readings indicate greater potency, high ones weaker potency.
